Experiment [1] concerns Human immunodeficiency virus type 1 (RF/HAT ISOLATE). Description: Reduction in HIV viral RNA concentration by 90% in MT-2 cells infected with HIV-1RF. The note with it: Human immunodeficiency virus 1, RF, MT2. It counts as functional. The method in brief:
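MT-2 cells infected with HIV-1RF; viral RNA transcript accumulation measured 3 days post-infection; value is the compound concentration lowering viral RNA by 90% from the reference level.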

For experiment [2], the target named is Human immunodeficiency virus type 1 protease (Human immunodeficiency virus 1, UniProt Q72874). Description: Binding affinity against HIV protease. The procedure, abridged: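 HIV protease inhibition measured as cleavage of a fluorescent substrate, with the cleavage products quantified by HPLC. Ki values were derived from this assay.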
The test system of the next experiment is MT2. Kind of experiment: Concentration required to reduce HIV viral RNA concentration by 90% in MT-2 cells infected with HIV-1RF was determined. The note with it: Homo sapiens.

Bounds are passed on as bounds.

Molecule `N#Cc1cccc(CN2C(=O)N(Cc3cccc(C#N)c3)[C@@H](Cc3ccccc3)[C@@H](O)[C@@H]2CCc2ccccc2)c1` returned an IC90 in experiment [1] of more than 5000 nM. The Ki in experiment [2] was found to be 8000 nM.

In experiment [2], `O=C1N(Cc2cccc(O)c2)[C@H](Cc2ccccc2)C(O)[C@@H](Cc2ccccc2)N1Cc1cccc(O)c1` gave an inhibition constant (Ki) of 33 nM.

As for `NC(=O)c1cccc(CN2C(=O)N(Cc3cccc(C(N)=O)c3)[C@@H](Cc3ccccc3)[C@@H](O)[C@@H]2CCc2ccccc2)c1`, in experiment [1], the IC90 was more than 5000 nM. This molecule yielded a Ki in experiment [2] of 4800 nM.

For the molecule `COC(=O)c1ccc(CN2C(=O)N(Cc3ccc(C(=O)OC)cc3)[C@H](Cc3ccccc3)[C@H](O)[C@H]2CCc2ccccc2)cc1`, the IC90 in experiment [1] is more than 5000 nM. The Ki in experiment [2] was 1970 nM.

`O=C1N(Cc2ccc3ccccc3c2)C(Cc2ccccc2)P(=O)(O)C(Cc2ccccc2)N1Cc1ccc2ccccc2c1` (stereo unspecified) had an IC90 with MT2 of 260 nM.

For the molecule `O=C1N(Cc2ccc(CO)cc2)[C@H](CCc2ccccc2)[C@@H](O)[C@@H](Cc2ccccc2)N1Cc1ccc(CO)cc1`, it took 3600 nM to reach the 90% level in experiment [1] (IC90). Besides, the Ki in experiment [2] stood at 2.5 nM.

`NC(=O)c1cc(CN2C(=O)N(Cc3ccc(F)c(C(N)=O)c3)[C@H](Cc3ccccc3)[C@H](O)[C@H]2CCc2ccccc2)ccc1F` returned an IC90 in experiment [1] of 490 nM. In experiment [2], this molecule returned a Ki of 1.4 nM.

`Nc1cc(CN2C(=O)N(Cc3ccc(F)c(N)c3)[C@H](Cc3ccccc3)[C@H](O)[C@H]2CCc2ccccc2)ccc1F` displayed an IC90 in experiment [1] of 36 nM. The molecule further showed an inhibitory constant (Ki) in experiment [2] of 0.25 nM.

In experiment [1], `COC(=O)c1cccc(CN2C(=O)N(Cc3cccc(C(=O)OC)c3)[C@@H](Cc3ccccc3)[C@@H](O)[C@@H]2CCc2ccccc2)c1` had an IC90 of more than 5000 nM.

In experiment [1], `O=C1N(CC2CC2)[C@H](CCc2ccccc2)[C@@H](O)[C@@H](Cc2ccccc2)N1CC1CC1` displayed an IC90 of 5200 nM. The molecule further yielded a Ki in experiment [2] of 3.8 nM.

As to `NC(=O)c1cccc(CN2C(=O)N(Cc3cccc(C(N)=O)c3)[C@H](Cc3ccccc3)[C@H](O)[C@H]2CCc2ccccc2)c1`, the 90% effect level in experiment [1] (IC90) was put at 35 nM. Besides, the Ki in experiment [2] is 0.088 nM.

`O=C1N(Cc2cccc(CO)c2)[C@@H](CCc2ccccc2)[C@H](O)[C@H](Cc2ccccc2)N1Cc1cccc(CO)c1` gave an IC90 in experiment [1] of more than 5000 nM. Besides, in experiment [2], the Ki amounted to 550 nM.

Turning to `N#Cc1cccc(CN2C(=O)N(Cc3cccc(C#N)c3)[C@H](Cc3ccccc3)[C@H](O)[C@H]2CCc2ccccc2)c1`, the 90% effect level in experiment [1] (IC90) was put at 1600 nM. The same molecule came in with a Ki in experiment [2] of 11 nM.

Molecule `O=C1N(Cc2cccc(O)c2)[C@H](CCc2ccccc2)[C@@H](O)[C@@H](Cc2ccccc2)N1Cc1cccc(O)c1` gave an IC90 in experiment [1] of 115 nM. The Ki in experiment [2] worked out at 0.3 nM.

For the molecule `N=C(NO)c1cccc(CN2C(=O)N(Cc3cccc(/C(N)=N/O)c3)[C@H](CCc3ccccc3)[C@@H](O)[C@H]2Cc2ccccc2)c1`, the IC90 in experiment [1] amounted to 49 nM.

Turning to `COC(=O)c1cccc(CN2C(=O)N(Cc3cccc(C(=O)OC)c3)[C@H](Cc3ccccc3)[C@H](O)[C@H]2CCc2ccccc2)c1`, the IC90 in experiment [1] is more than 5000 nM.

`O=C1N(Cc2cccc(CO)c2)[C@H](CCc2ccccc2)[C@@H](O)[C@@H](Cc2ccccc2)N1Cc1cccc(CO)c1` gave an IC90 in experiment [1] of 109 nM. In experiment [2], the Ki was 0.49 nM.

The molecule `COC(=O)c1cccc(CN2C(=O)C(=O)N(Cc3cccc(C(=O)OC)c3)[C@H](Cc3ccccc3)[C@H](O)[C@H]2CCc2ccccc2)c1` registered a Ki in experiment [2] of 40 nM.

For `Nc1cccc(CN2C(=O)N(Cc3cccc(N)c3)[C@H](Cc3ccccc3)[C@H](O)[C@H]2CCc2ccccc2)c1`, in experiment [1], the IC90 amounted to 365 nM. In addition, the Ki in experiment [2] stood at 1.7 nM.

Consider `O=C1N(Cc2ccccc2)[C@@H](Cc2ccccc2)C(O)[C@H](Cc2ccccc2)N1Cc1ccccc1`, for which the IC90 in the experiment on MT2 is 80000 nM.

In experiment [1], `Nc1ccc(CN2C(=O)N(Cc3ccc(N)c(F)c3)[C@H](Cc3ccccc3)[C@H](O)[C@H]2CCc2ccccc2)cc1F` gave an IC90 of 540 nM. Besides, the affinity in experiment [2] corresponds to a Ki of 8 nM.

Molecule `N=C(NO)c1cccc(CN2C(=O)N(Cc3cccc(/C(N)=N\O)c3)[C@@H](CCc3ccccc3)[C@H](O)[C@@H]2Cc2ccccc2)c1` showed an IC90 in experiment [1] of more than 5000 nM.

In experiment [1], `CNc1cccc(CN2C(=O)N(Cc3cccc(NC)c3)[C@H](Cc3ccccc3)[C@H](O)[C@H]2CCc2ccccc2)c1` registered an IC90 of 328 nM. The same molecule returned a Ki in experiment [2] of 4.9 nM.

Regarding `O=C1N(Cc2ccccc2)[C@H](CCc2ccccc2)[C@@H](O)[C@@H](Cc2ccccc2)N1Cc1ccccc1`, the IC90 in experiment [1] came out at 2800 nM. The Ki in experiment [2] turned out to be 15 nM.

Consider `O=C1N[C@H](CCc2ccccc2)[C@@H](O)[C@@H](Cc2ccccc2)N1`, for which, in experiment [1], the IC90 was more than 5000 nM.

The record behind these values is ChEMBL document CHEMBL1130044, “Design, synthesis, and evaluation of tetrahydropyrimidinones as an example of a general approach to nonpeptide HIV protease inhibitors” (J Med Chem, 1997).
